Activity calls are given as the source filed them.
Columns and labels:
Type in all cases: functional, organism-based
Candida albicans = assay: Antifungal activity against Candida albicans at 1 mM by almar blue dye reduction assay
How it was run: (§1)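 Single-point primary screen at 1 mM using Alamar Blue dye reduction as the growth read-out.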

Staphylococcus aureus = assay: Antibacterial activity against Staphylococcus aureus at 1 mM by almar blue dye reduction assay; how it was run: as §1
Escherichia coli = assay: Antibacterial activity against Escherichia coli at 1 mM by almar blue dye reduction assay; how it was run: as §1
Pseudomonas aeruginosa = assay: Antibacterial activity against Pseudomonas aeruginosa at 1 mM by almar blue dye reduction assay; how it was run: as §1
Bacillus anthracis = assay: Antibacterial activity against Bacillus anthracis at 1mM by almar blue dye reduction assay
Bacillus subtilis = assay: Antibacterial activity against Bacillus subtilis at 1 mM by almar blue dye reduction assay; how it was run: as §1
Saccharomyces cerevisiae = assay: Antifungal activity against Saccharomyces cerevisiae at 1 mM by almar blue dye reduction assay; how it was run: as §1
Bacillus cereus = assay: Antibacterial activity against Bacillus cereus at 1 mM by almar blue dye reduction assay; how it was run: as §1
Cryptococcus neoformans = assay: Antifungal activity against Cryptococcus neoformans at 1 mM by almar blue dye reduction assay; how it was run: as §1

Measured: Activity

COc1ccc(OCC#Cc2cn([C@H](C)C[C@@H]3CC[C@H]([C@@H](C)C(=O)N4CCN(CC5CCCO5)CC4)O3)nn2)cc1 (some centres not stated)
inactive: all assays above

CCN(CC)C(=O)[C@H](C)[C@H]1CC[C@@H](C[C@@H](C)n2cc(C#CCNCCOC)nn2)O1
inactive: all assays above

C[C@H](C[C@@H]1CC[C@H]([C@@H](C)C(=O)N2CCN(CC3CCCO3)CC2)O1)n1cc(C#Cc2ccc(Oc3ccccc3)cc2)nn1 (some centres not stated)
inactive: all assays above

CCCCCC#Cc1cn([C@H](C)C[C@@H]2CC[C@H]([C@@H](C)C(=O)N3CCN(CC4CCCO4)CC3)O2)nn1 (some centres not stated)
inactive: all assays above

CCN(CC)C(=O)[C@H](C)[C@H]1CC[C@@H](C[C@@H](C)n2cc(C#CCN3CCOCC3)nn2)O1
inactive: all assays above

CCN(CC)C(=O)[C@H](C)[C@H]1CC[C@@H](C[C@@H](C)n2cc(C#Cc3ccccc3)nn2)O1
inactive: all assays above

CC(C)NC(=O)[C@H](C)[C@H]1CC[C@@H](C[C@@H](C)n2cc(C#CCN3CCOCC3)nn2)O1
inactive: all assays above

C[C@H](C[C@@H]1CC[C@H]([C@@H](C)C(=O)N2CCCC2)O1)n1cc(C#CCOc2ccccc2)nn1
inactive: all assays above

CCN(CC)C(=O)[C@H](C)[C@H]1CC[C@@H](C[C@@H](C)n2cc(C#CCc3ccccc3)nn2)O1
inactive: all assays above

C[C@H](C[C@@H]1CC[C@H]([C@@H](C)C(=O)N2CCN(CC3CCCO3)CC2)O1)n1cc(C#CCN(C)C)nn1 (some centres not stated)
inactive: all assays above

C[C@H](C[C@@H]1CC[C@H]([C@@H](C)C(=O)N(C)Cc2ccccc2)O1)n1cc(C#CCc2ccccc2)nn1
inactive: all assays above

C[C@H](C[C@@H]1CC[C@H]([C@@H](C)C(=O)N(C)Cc2ccccc2)O1)n1cc(C#Cc2ccccc2)nn1
inactive: all assays above

C[C@H](C[C@@H]1CC[C@H]([C@@H](C)C(=O)N2CCN(CC3CCCO3)CC2)O1)n1cc(C#Cc2ccccc2[N+](=O)[O-])nn1 (some centres not stated)
inactive: all assays above

CC(C)NC(=O)[C@H](C)[C@H]1CC[C@@H](C[C@@H](C)n2cc(C#Cc3ccccc3)nn2)O1
inactive: all assays above

CC(C)NC(=O)[C@H](C)[C@H]1CC[C@@H](C[C@@H](C)n2cc(C#Cc3cccc4ccccc34)nn2)O1
inactive: all assays above

CCN(CC)C(=O)[C@H](C)[C@H]1CC[C@@H](C[C@@H](C)n2cc(C#CCC3CCCC3)nn2)O1
inactive: all assays above

C[C@H](C[C@@H]1CC[C@H]([C@@H](C)C(=O)N(C)Cc2ccccc2)O1)n1cc(C#CCOc2ccc(C(F)(F)F)cc2)nn1
inactive: all assays above

C[C@H](C[C@@H]1CC[C@H]([C@@H](C)C(=O)N(C)Cc2ccccc2)O1)n1cc(C#Cc2ccc(-c3ccccc3)cc2)nn1
inactive: all assays above

C[C@H](C[C@@H]1CC[C@H]([C@@H](C)C(=O)N2CCCC2)O1)n1cc(C#CCc2ccccc2)nn1
inactive: all assays above

Cc1cccc(NC(=O)NCC#Cc2cn([C@H](C)CC3CCC([C@@H](C)C(=O)NC(C)C)O3)nn2)c1 (single isomer, unassigned)
inactive: all assays above

CCCCN(CC#Cc1cn([C@H](C)C[C@@H]2CC[C@H]([C@@H](C)C(=O)N(CC)CC)O2)nn1)CCCC
inactive: all assays above

COc1ccc(C#Cc2cn([C@H](C)C[C@@H]3CC[C@H]([C@@H](C)C(=O)N(C)Cc4ccccc4)O3)nn2)cc1
inactive: all assays above

CC(C)CC#Cc1cn([C@H](C)C[C@@H]2CC[C@H]([C@@H](C)C(=O)N3CCN(CC4CCCO4)CC3)O2)nn1 (some centres not stated)
inactive: all assays above

Source: ChEMBL document CHEMBL1155099, “Natural products in parallel synthesis: triazole libraries of nonactic acid” (2008)
